Screening data as filed in PubChem BioAssay.
aSyn UTR inh: MLPCN primary screen, SNCA 5' untranslated region. AID 1813. alpha-synuclein 5'UTR reporter, inhibitor activity. inhibition, % (tested at 7.5 µM). 300,000 compounds, 0.82% hits; in the data active means inhibition above about 60%; inconclusive means no clear call, values can overlap the other calls;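 further: H4 neuroglioblastoma cells stably carrying SNCA 5'UTR luciferase fusion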
T cruzi repl: T. cruzi replication inhibition; AID 1885; inhibition, % (no concentration beside the values); 300,000 compounds, 1.4% hits; T. cruzi beta-gal in NIH3T3, luminescence, 90 h;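 active means mean inhibition across valid replicates above about 55%, limit read from the data; inconclusive means mean below that limit but half or more replicates reach it; inactive means mean below it, under half of replicates reach it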;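 further: signal also drops with host cell toxicity which is not excluded here; higher percent means less beta-gal luminescence so fewer parasites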
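Assay system: NIH/3T3 host cells with β-galactosidase reporter T. cruzi; input: 5,000 host fibroblasts per well; compound: single 50 nL compound addition per well in DMSO; timing: ≥90 h infection period, 3 h prior cell attachment; measured by: GalScreen β-gal luminescence, detergent lysis, 60 min; evaluation: percent inhibition of parasite-derived β-gal signal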
CSC inhib: cancer stem cell inhibition; 300,000 compounds, 1.1% hits; AID 2717; cancer stem cell-like cells viability, luminescence; inhibition, % at 7.5 µM; in the data active means inhibition above about 75%; inconclusive means no clear call, values can overlap the other calls; tested in HMLE shEcad cells
Mdm2-MdmX inh: human Mdm2/MdmX binding inhibition. SaOS-2 split-luciferase Mdm2/MdmX complementation, luminescence. inhibition, % at 8 µM. 330,000 compounds, 3% hits. AID 485346;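 active means inhibition of at least 50% at 8 µM in the primary screen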
Target sequence (O15151 whole entry, looked up): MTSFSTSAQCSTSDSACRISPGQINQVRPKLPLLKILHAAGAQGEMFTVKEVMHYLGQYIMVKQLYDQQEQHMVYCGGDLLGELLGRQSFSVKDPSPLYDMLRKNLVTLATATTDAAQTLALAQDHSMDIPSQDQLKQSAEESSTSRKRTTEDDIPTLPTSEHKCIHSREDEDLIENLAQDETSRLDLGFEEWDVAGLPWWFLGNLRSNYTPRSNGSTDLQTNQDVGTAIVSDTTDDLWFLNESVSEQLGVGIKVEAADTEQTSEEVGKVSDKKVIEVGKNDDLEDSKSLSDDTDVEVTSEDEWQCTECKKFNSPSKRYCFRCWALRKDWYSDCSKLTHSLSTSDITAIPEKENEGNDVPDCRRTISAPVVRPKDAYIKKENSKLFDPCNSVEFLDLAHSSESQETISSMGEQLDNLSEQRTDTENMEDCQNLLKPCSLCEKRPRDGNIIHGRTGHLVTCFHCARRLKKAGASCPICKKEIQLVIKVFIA
Target sequence (Q00987 whole entry, looked up): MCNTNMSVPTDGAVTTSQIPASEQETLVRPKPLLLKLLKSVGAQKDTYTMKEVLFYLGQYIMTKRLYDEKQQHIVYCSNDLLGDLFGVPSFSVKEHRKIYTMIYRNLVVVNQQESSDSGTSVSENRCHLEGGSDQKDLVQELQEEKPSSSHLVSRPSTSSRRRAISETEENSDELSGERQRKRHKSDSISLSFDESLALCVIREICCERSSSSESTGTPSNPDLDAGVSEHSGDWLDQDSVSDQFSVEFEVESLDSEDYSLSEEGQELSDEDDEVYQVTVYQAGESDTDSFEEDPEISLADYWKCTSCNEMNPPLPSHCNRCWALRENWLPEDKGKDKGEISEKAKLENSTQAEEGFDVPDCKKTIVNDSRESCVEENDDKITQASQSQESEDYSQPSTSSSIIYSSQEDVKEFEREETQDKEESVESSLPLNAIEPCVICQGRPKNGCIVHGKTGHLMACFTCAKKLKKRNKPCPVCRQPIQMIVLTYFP
SKKanGAS inh: blocks kanamycin growth of S. pyogenes SKKanGAS strain | BacTiter-Glo, 6 h | 300,000 compounds, 1.3% hits | inhibition, % at 7.5 µM;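 active means mean replicate score, as percent of positive control median, at least 50; inconclusive means mean below 50 but one replicate at or above 50; inactive means mean and every replicate below 50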;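 further: strain carries kanamycin resistance gene driven by streptokinase promoter and grows in 40 µg/ml kanamycin; loss of luminescence reflects streptokinase promoter inhibition or plain growth inhibition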
Mdm2-MdmX conf: confirmation of human Mdm2/MdmX interaction inhibitors; shares compounds with Mdm2-MdmX inh; Mdm2-MdmX binding, luminescent assay; inhibition, % at 8 µM; 10,000 compounds, 55% hits; in the data active means inhibition above about 40%
Full FLuc ctr: inhibits full-length luciferase, flagging false Mdm2/MdmX hits; AID 504607; shares compounds with Mdm2-MdmX inh; SaOS-2 full-length luciferase counterscreen, luminescence; inhibition, % at 8 µM; 6,200 compounds, 77% hits;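 active means mean inhibition at 8 µM reaching about 37%, which flags the compound as non-specific, limit read from the data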;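 further: p53-null SaOS-2 cells with luciferase driven by a doxycycline-inducible promoter; compound on cells about two nights before reading with doxycycline added after day one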
Hits are given with their value; i = inactive; ? = inconclusive; nt = no result given. Most compounds without a hit are left out; they make up all but 5.4% or so of the library.

SMILES	aSyn UTR inh	T cruzi repl	CSC inhib	Mdm2-MdmX inh	SKKanGAS inh	Mdm2-MdmX conf	Full FLuc ctr
CC(C)C[C@H](CO)N(Cc1ccccc1)S(=O)(=O)N(Cc1ccccc1)[C@@H](CO)CC(C)C	nt	nt	107	91	nt	i	nt
CCOc1cc(CNc2ccc3c(c2)OCCO3)cc(Br)c1OC	95.4	i	78.3	75.7	i	73.0	65.5
CCOC(=O)c1ccc(NC(=S)N(CCN(C)C)Cc2cccs2)cc1	?	i	i	76	i	46	61
Cc1ccc(CNC(=O)c2ccc3c(=O)c(O)c(-c4ccc(C)cc4)[nH]c3c2)cc1	93.7	60.3	i	58.4	i	55.2	i
COc1ccc(NC(=O)/C(Cl)=C(/Cl)S(=O)Cc2ccccc2Cl)cn1 (stereo unspecified)	nt	nt	nt	98.3	nt	100.2	i
CCOC(=O)CSc1n[nH]c(NC(=O)NC(C)C)n1	i	i	i	i	i	nt	nt
CN(C)c1ccc(C(C[N+](=O)[O-])c2c(N)n(C)c(=O)n(C)c2=O)c(F)c1C#N (stereo unspecified)	i	i	nt	i	i	nt	nt
CCCN(CCC)C(=O)c1ccc2nc(-c3ccc(OC)c(OC)c3)c(-c3ccc(OC)c(OC)c3)nc2c1	i	?	i	i	i	nt	nt
CCC(=O)Nc1ccc(-c2csc(C)n2)cc1	i	i	i	i	i	nt	nt
Nc1nc(Nc2ccccc2)sc1C(=O)c1ccccc1	i	nt	i	61.9	i	i	nt
Fc1ccc(C2=Nn3c(nnc3-c3n[nH]c4c3CCC4)SC2)cc1	i	i	i	76.1	i	43.9	81.8
Cc1ccc(N=Nc2ccc(O)c3ncccc23)cc1C	74	66	i	78	88	88	i
Cc1ccc(F)c([C@H]2[C@H]3C=CC[C@@H](C)[C@@H]3C(=O)N2Cc2ccccc2)c1	i	i	i	i	i	nt	nt
CN(C)C1CCN(Cc2cc(COCc3ccccc3)c3cccnc3c2O)C1 (stereo unspecified)	nt	nt	nt	67.3	nt	71.3	i
COc1ccccc1NC(=O)c1cc2c(CO)cnc(C)c2oc1=Nc1ccc(OC)c(OC)c1	i	i	i	65	i	i	nt
O=C(Cn1ncc(Cl)c(Cl)c1=O)c1ccc2c(c1)OCCO2	nt	nt	111.6	100.2	nt	82.5	52.1
CN(C)CCCNS(=O)(=O)c1ccc(N2CCN(Cc3ccc4c(c3)OCO4)CC2)c([N+](=O)[O-])c1	i	i	i	i	i	nt	nt
CC(C)C[C@H]1CN=C(Nc2ccccc2)N1CC1CCC(C(C)(C)C)CC1 (stereo partly specified)	nt	nt	78.6	100.3	nt	i	i
N/C(=N\c1nc(CSc2nc3ccccc3s2)cc(=O)[nH]1)Nc1ccc(F)cc1	i	i	i	57.4	i	46.1	52.4
Fc1ccccc1-c1cc2ccccc2cn1	nt	nt	i	i	nt	nt	nt
COc1cccc(Cl)c1NC(=O)N1CCN(c2cc(C)nc3ccccc23)CC1	i	i	i	55	i	i	nt
Cc1cccc(N2C(=O)C(O)=C(C(=O)c3cccs3)C2c2ccccc2)n1 (stereo unspecified)	i	i	i	i	i	nt	nt
Cc1ccc(O)c(C(=O)c2cc(C#N)c(=O)n(-c3c(C)n(C)n(-c4ccccc4)c3=O)c2)c1	i	i	i	i	i	nt	nt
O=C(Nc1ccc(-c2csc(Nc3ccccc3)n2)cc1)c1cc([N+](=O)[O-])cc(C(F)(F)F)c1	i	i	i	i	?	nt	nt
CCOc1ccc(OCC)c(-c2c(=O)n(OCc3ccccc3Br)c3ccccc3[n+]2[O-])c1	i	i	i	i	i	nt	nt
SMILES	aSyn UTR inh	T cruzi repl	CSC inhib	Mdm2-MdmX inh	SKKanGAS inh	Mdm2-MdmX conf	Full FLuc ctr
CCCCNC(=O)C1C2C=CC(C2)C1C(=O)O (stereo unspecified)	i	i	i	i	i	nt	nt
Cc1ccc(S(=O)(=O)N2CCOCC2)cc1C(=O)Nc1nc(-c2ccccn2)cs1	nt	nt	i	76	nt	65	i
O=C(c1ccccc1)N1CCN(c2ncnc3c2cnn3-c2ccccc2)CC1	i	i	i	i	i	nt	nt
COc1ccccc1CNC(=S)Nc1ccc2nc(N3CCN(C)CC3)cc(C)c2c1	i	57.4	79.7	54.2	i	50.0	61.3
COc1ccc(Br)cc1CN1CCN(Cc2c[nH]c3ccccc23)CC1	i	i	i	69	i	i	83
Cc1ccccc1-c1ncc(CN2CCN(C3CCCC3)C(CCO)C2)cn1 (stereo unspecified)	i	i	i	i	i	nt	nt
CCOC(=O)c1cnc2ccc(C(=O)OC)cc2c1Nc1ccc(C(=O)O)cc1	i	i	i	i	i	nt	nt
Cc1ccc(CNCc2cc3c(C(C)(C)C)nn(-c4ccccc4)c3[nH]c2=O)cc1	i	i	i	50.0	i	i	nt
Cc1ccc(S(=O)(=O)NCCCNS(=O)(=O)c2ccccc2Br)cc1	nt	nt	nt	i	nt	nt	nt
COc1cc2c(cc1OC)-c1cc(Nc3cccc(C)c3)nc(=O)n1CC2	i	i	i	i	i	nt	nt
CCOc1c(Br)cc(CNc2ccc3c(c2)OCCO3)cc1OC	96.8	i	i	71.1	i	58.1	57.4
O=C(NCc1ccc(F)cc1)C(c1ccco1)N(C(=O)c1csnn1)C1CC1 (stereo unspecified)	i	i	i	i	i	nt	nt
Cc1cc(C)nc(NC(=NCCc2c[nH]c3ccccc23)NC(=O)Nc2cccc([N+](=O)[O-])c2)n1	i	i	i	i	i	nt	nt
COC(=O)Cc1cc(=O)[nH]c(Nc2nc3ccccc3o2)n1	i	i	i	i	i	nt	nt
O=[N+]([O-])c1nn(-c2ccc3c(c2)OCCO3)n(O)c1=Nc1ccc(Cl)cc1	i	55	i	86	i	92	51
Cc1cccc(OCC(O)Cn2c(=N)n(CCN3CCCCC3)c3ccccc32)c1 (stereo unspecified)	i	i	i	53	i	46	61
C=C1[C@@H](O)[C@@H]2O[C@]3(CC[C@H](/C=C/[C@@H](C)[C@@H]4CC(C)=CC5(O[C@H](C[C@@](C)(O)C(=O)OC)CC[C@H]5O)O4)O3)CC[C@H]2O[C@@H]1[C@@H](O)C[C@H](C)[C@H]1OC2(CCCCO2)CC[C@H]1C (stereo partly specified)	nt	nt	77	100	nt	100	i
Cc1cc(OCC(=O)N2CCN(c3ccccn3)CC2)cc(C)c1Br	i	i	i	i	i	nt	nt
CCOC(=O)c1ccc(N=c2sc(C(=O)OC)cc(=O)n2Cc2ccco2)cc1	i	i	92	55	i	i	nt
CCN(CC)CCN(C(=O)Cn1nnc(-c2ccc(OC)c(OC)c2)n1)C(C(=O)NC1CCCC1)c1ccc(F)cc1 (stereo unspecified)	i	i	i	75	i	i	nt
O=[N+]([O-])c1ccc(S(=O)(=O)CC(CN2CCOCC2)N2CCOCC2)cc1 (stereo unspecified)	i	i	i	i	i	nt	nt
